Tests used:
A2780 = assay: Cytotoxicity against human A2780 cells assessed as reduction in cell viability incubated fro 96 hrs by SRB assay; format: functional, cell-based; settings: A2780, 96 h
Summary of the method: (§1)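 Sulforhodamine B photometric assay after 96 h treatment. Monolayers were grown in RPMI 1640 with L-glutamine, 10% heat-inactivated FBS and penicillin/streptomycin at 37 °C in humidified 5% CO2. Cut-off was 30 μM, or 60 μM for the parent. EC50 was averaged from at least three independent experiments, each in four replicates. Betulinic acid was the positive standard.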

FaDu = assay: Cytotoxicity against human FADU cells assessed as reduction in cell viability incubated fro 96 hrs by SRB assay; format: functional, cell-based
Leishmania infantum [1] = assay: Antileishmanial activity against Leishmania infantum MHOM/BR/70/BH46 intracellular amastigotes infected in canine DH82 cells assessed as as inhibition of cell growth at 1000 uM incubated for 48 hrs by ELISA method; format: functional; settings: MHOM/BR/70/BH46, DH82, 48 h, read-out: GI
SW-1736 = assay: Cytotoxicity against human SW1736 cells assessed as reduction in cell viability incubated fro 96 hrs by SRB assay; format: functional, cell-based; settings: SW-1736, 96 h; summary of the method: as §1
A-375 = assay: Cytotoxicity against human A375 cells assessed as reduction in cell viability incubated fro 96 hrs by SRB assay; format: functional, cell-based; settings: A-375, 96 h; summary of the method: as §1
HT-29 = assay: Cytotoxicity against human HT-29 cells assessed as reduction in cell viability incubated fro 96 hrs by SRB assay; format: functional, cell-based; settings: HT-29, 96 h; summary of the method: as §1
[2] = Selectivity index, ratio of CC50 for African green monkey BGM cells to IC50 for antileishmanial activity against Leishmania infantum MHOM/BR/70/BH46 intracellular amastigotes infected in canine DH82 cells; format: toxicity, cell-based; settings: read-out: Ratio CC50/IC50
Summary of the method: (§2)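 SI = CC50 in BGM or HepG2 cells (MTT) divided by the intracellular amastigote IC50.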

Leishmania infantum [3] = assay: Antiparasitic activity against Leishmania infantum; format: functional, organism-based
[4] = Selectivity index, ratio of CC50 for human HepG2 cells to IC50 for antileishmanial activity against Leishmania infantum MHOM/BR/70/BH46 intracellular amastigotes infected in canine DH82 cells; format: toxicity, cell-based; settings: read-out: Ratio CC50/IC50; summary of the method: as §2
[5] = Selectivity index, ratio of CC50 for dog DH82 cells to IC50 for antileishmanial activity against Leishmania infantum MHOM/BR/70/BH46 intracellular amastigotes infected in canine DH82 cells; format: toxicity, cell-based; settings: read-out: Ratio CC50/IC50
Summary of the method: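 SI = CC50 in DH82 macrophages (MTT) divided by IC50 against intracellular L. infantum BH46 amastigotes.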

[6] = Cytotoxicity in African green monkey BGM cells assessed as reduction in cell viability incubated for 48 hrs by MTT assay; format: cell-based; settings: chlorocebus aethiops
Summary of the method: (§3)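 MTT colorimetric assay with microscopic monitoring. CC50 is the concentration cytotoxic to 50% of BGM or HepG2 cells. Potassium antimonyl tartrate trihydrate was the positive control.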

[7] = Cytotoxicity in dog DH82 cells assessed as reduction in cell viability incubated for 48 hrs by MTT assay; format: cell-based, Canis lupus familiaris
Summary of the method: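 DH82 canine macrophage viability was monitored microscopically and by MTT colorimetric assay. CC50 is the concentration cytotoxic to 50% of DH82 cells. Potassium antimonyl tartrate trihydrate was the positive control.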

[8] = Cytotoxicity in human HepG2 cells assessed as reduction in cell viability incubated for 48 hrs by MTT assay; format: cell-based; summary of the method: as §3
Leishmania infantum [9] = assay: Antileishmanial activity against Leishmania infantum MHOM/BR/70/BH46 intracellular amastigotes infected in canine DH82 cells assessed as as inhibition of cell growth incubated for 48 hrs by ELISA method; format: functional, organism-based; settings: MHOM/BR/70/BH46, DH82, 48 h
Summary of the method: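 L. infantum BH46 intracellular amastigotes. Phase II testing at 0.1, 1.0, 10 and 100 μM. IC50 is the concentration inhibiting in vitro growth by 50%, taken from dose-response curves (log concentration vs inhibition) run in four replicates. Potassium antimonyl tartrate trihydrate served as positive control.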

Structure (SMILES)	EC50 (A2780) [µM]	EC50 (FaDu) [µM]	inhibition of growth at 1000 µM (Leishmania infantum [1]) [%]	EC50 (SW-1736) [µM]	EC50 (A-375) [µM]	EC50 (HT-29) [µM]	selectivity ratio [2]	IC50 (Leishmania infantum [3]) [µM]	selectivity ratio [4]	selectivity ratio [5]	CC50 at 48 h [6] [µM]	CC50 at 48 h [7] [µM]	CC50 at 48 h [8] [µM]	IC50 (Leishmania infantum [9]) [µM]
CC1(C)CC[C@]2(C(=O)OCc3cn(Cc4ccccc4)nn3)CC[C@]3(C)C(=CC[C@@H]4[C@@]5(C)CC[C@H](O)[C@@](C)(COCc6cn(Cc7ccccc7)nn6)[C@@H]5CC[C@]43C)[C@@H]2C1	> 30	> 30	17.7	> 30	> 30	> 30								
CC1(C)CC[C@]2(C(=O)O)CC[C@]3(C)C(=CC[C@@H]4[C@@]5(C)CC[C@H](O)[C@@](C)(CO)[C@@H]5CC[C@]43C)[C@@H]2C1 [HEDERAGENIN]	> 60	> 60	55.5	> 60	> 60	> 60	0.9	61.6	> 16.2	> 10	57	> 1000	> 1000	
CC1(C)CC[C@]2(C(=O)NCc3cn(Cc4ccccc4[N+](=O)[O-])nn3)CC[C@]3(C)C(=CC[C@@H]4[C@@]5(C)CC[C@H](O)[C@@](C)(CO)[C@@H]5CC[C@]43C)[C@@H]2C1								2 to 6						
CC1(C)CC[C@]2(C(=O)OCc3cn(Cc4ccc([N+](=O)[O-])cc4)nn3)CC[C@]3(C)C(=CC[C@@H]4[C@@]5(C)CC[C@H](O)[C@@](C)(COCc6cn(Cc7ccc([N+](=O)[O-])cc7)nn6)[C@@H]5CC[C@]43C)[C@@H]2C1	> 30	> 30	58.6	> 30	> 30	> 30	> 38		> 38	> 38	> 1000	> 1000	> 1000	25.9
CC1(C)CC[C@]2(C(=O)OCc3cn(Cc4ccccc4[N+](=O)[O-])nn3)CC[C@]3(C)C(=CC[C@@H]4[C@@]5(C)CC[C@H](O)[C@@](C)(CO)[C@@H]5CC[C@]43C)[C@@H]2C1								32 to 34						
CC1(C)CC[C@]2(C(=O)OCc3cn(Cc4ccccc4[N+](=O)[O-])nn3)CC[C@]3(C)C(=CC[C@@H]4[C@@]5(C)CC[C@H](O)[C@@](C)(COCc6cn(Cc7ccccc7[N+](=O)[O-])nn6)[C@@H]5CC[C@]43C)[C@@H]2C1	> 30	> 30	35	> 30	> 30	> 30								
Cc1cccc(Cn2cc(COC[C@@]3(C)[C@@H]4CC[C@]5(C)[C@H](CC=C6[C@@H]7CC(C)(C)CC[C@]7(C(=O)OCc7cn(Cc8cccc(C)c8)nn7)CC[C@]65C)[C@@]4(C)CC[C@@H]3O)nn2)c1	> 30	> 30	31.3	> 30	> 30	> 30								
CC1(C)CC[C@]2(C(=O)OCc3cn(Cc4ccc(Br)cc4)nn3)CC[C@]3(C)C(=CC[C@@H]4[C@@]5(C)CC[C@H](O)[C@@](C)(COCc6cn(Cc7ccc(Br)cc7)nn6)[C@@H]5CC[C@]43C)[C@@H]2C1	> 30	> 30	9.8	> 30	> 30	> 30								
Cc1ccc(Cn2cc(COC[C@@]3(C)[C@@H]4CC[C@]5(C)[C@H](CC=C6[C@@H]7CC(C)(C)CC[C@]7(C(=O)OCc7cn(Cc8ccc(C)cc8)nn7)CC[C@]65C)[C@@]4(C)CC[C@@H]3O)nn2)cc1	29.1	> 30	0	> 30	26.1	21.7								
CC1(C)CC[C@]2(C(=O)OCc3cn(Cc4ccccc4Cl)nn3)CC[C@]3(C)C(=CC[C@@H]4[C@@]5(C)CC[C@H](O)[C@@](C)(COCc6cn(Cc7ccccc7Cl)nn6)[C@@H]5CC[C@]43C)[C@@H]2C1	> 30	> 30	4.1	> 30	> 30	27								
CC1(C)CC[C@]2(C(=O)OCc3cn(CC(=O)c4ccccc4)nn3)CC[C@]3(C)C(=CC[C@@H]4[C@@]5(C)CC[C@H](O)[C@@](C)(COCc6cn(CC(=O)c7ccccc7)nn6)[C@@H]5CC[C@]43C)[C@@H]2C1	> 30	> 30	0	> 30	> 30	> 30								
CC1(C)CC[C@]2(C(=O)OCc3cn(Cc4ccc(F)cc4F)nn3)CC[C@]3(C)C(=CC[C@@H]4[C@@]5(C)CC[C@H](O)[C@@](C)(CO)[C@@H]5CC[C@]43C)[C@@H]2C1								11						
CC1(C)CC[C@]2(C(=O)OCc3cn(Cc4cccc(Br)c4)nn3)CC[C@]3(C)C(=CC[C@@H]4[C@@]5(C)CC[C@H](O)[C@@](C)(COCc6cn(Cc7cccc(Br)c7)nn6)[C@@H]5CC[C@]43C)[C@@H]2C1	> 30	> 30	7.8	> 30	> 30	> 30								
CC1(C)CC[C@]2(C(=O)OCc3cn(Cc4cccc([N+](=O)[O-])c4)nn3)CC[C@]3(C)C(=CC[C@@H]4[C@@]5(C)CC[C@H](O)[C@@](C)(COCc6cn(Cc7cccc([N+](=O)[O-])c7)nn6)[C@@H]5CC[C@]43C)[C@@H]2C1	> 30	> 30	21.4	> 30	> 30	> 30								
CC1(C)CC[C@]2(C(=O)OCc3cn(Cc4ccc(Cl)cc4)nn3)CC[C@]3(C)C(=CC[C@@H]4[C@@]5(C)CC[C@H](O)[C@@](C)(COCc6cn(Cc7ccc(Cl)cc7)nn6)[C@@H]5CC[C@]43C)[C@@H]2C1	> 30	> 30	1.6	> 30	> 30	> 30								
CC1(C)CC[C@]2(C(=O)OCc3cn(CC(=O)c4ccc5ccccc5c4)nn3)CC[C@]3(C)C(=CC[C@@H]4[C@@]5(C)CC[C@H](O)[C@@](C)(COCc6cn(CC(=O)c7ccc8ccccc8c7)nn6)[C@@H]5CC[C@]43C)[C@@H]2C1	> 30	> 30	71.5	> 30	> 30	> 30								
CC1(C)CC[C@]2(C(=O)OCc3cn(Cc4cccc(Cl)c4)nn3)CC[C@]3(C)C(=CC[C@@H]4[C@@]5(C)CC[C@H](O)[C@@](C)(COCc6cn(Cc7cccc(Cl)c7)nn6)[C@@H]5CC[C@]43C)[C@@H]2C1	> 30	> 30	41.8	> 30	> 30	> 30								
C=C(C)[C@@H]1CC[C@]2(C(=O)O)CC[C@]3(C)[C@H](CC[C@@H]4[C@@]5(C)CC[C@H](O)C(C)(C)[C@@H]5CC[C@]43C)[C@@H]12 [BETULINIC ACID]		13.4		16.4	12									
CC1(C)CC[C@]2(C(=O)NCc3cn(Cc4ccc(Cl)cc4)nn3)CC[C@]3(C)C(=CC[C@@H]4[C@@]5(C)CC[C@H](O)[C@@](C)(CO)[C@@H]5CC[C@]43C)[C@@H]2C1								2 to 6						
CC1(C)CC[C@]2(C(=O)OCc3cn(Cc4ccccc4Br)nn3)CC[C@]3(C)C(=CC[C@@H]4[C@@]5(C)CC[C@H](O)[C@@](C)(COCc6cn(Cc7ccccc7Br)nn6)[C@@H]5CC[C@]43C)[C@@H]2C1	> 30	> 30	53.4	> 30	> 30	> 30								
C#CCOC[C@@]1(C)[C@@H]2CC[C@]3(C)[C@H](CC=C4[C@@H]5CC(C)(C)CC[C@]5(C(=O)OCC#C)CC[C@]43C)[C@@]2(C)CC[C@@H]1O			77.2				3.5		3.7	9	99	259	104	28.8
